Data set [1] deals with T1, Tyrosine-protein phosphatase non-receptor type 1 (Homo sapiens, UniProt P18031).
T1 sequence (P18031 whole entry): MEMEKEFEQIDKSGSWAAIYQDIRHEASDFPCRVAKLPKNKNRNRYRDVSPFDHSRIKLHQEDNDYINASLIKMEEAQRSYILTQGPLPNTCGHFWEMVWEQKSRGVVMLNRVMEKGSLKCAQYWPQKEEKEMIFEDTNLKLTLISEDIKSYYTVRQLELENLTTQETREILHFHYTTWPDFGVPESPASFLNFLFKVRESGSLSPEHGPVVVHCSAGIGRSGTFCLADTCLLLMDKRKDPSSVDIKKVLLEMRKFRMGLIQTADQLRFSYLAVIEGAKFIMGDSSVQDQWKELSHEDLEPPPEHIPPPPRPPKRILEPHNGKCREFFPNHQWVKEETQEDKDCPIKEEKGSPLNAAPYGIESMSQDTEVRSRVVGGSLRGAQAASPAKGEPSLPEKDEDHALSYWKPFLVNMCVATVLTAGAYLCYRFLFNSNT
Description: Inhibition of PTP1B assessed as para-nitrophenyl phosphate catalyzed hydrolysis of para-nitrophenol by p-NPP assay. Summed up: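 Enzymatic pNPP assay: initial rate of PTP1B-catalyzed pNPP hydrolysis read at 405 nm. IC50 determined at a fixed pNPP concentration of 1 mM. n = 3, mean ± SD.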

Data set [2] is described as follows: Selectivity ratio of IC50 for CD45 to IC50 for PTP1B.
For data set [3], the target named is T2, Tyrosine-protein phosphatase non-receptor type 2 (Homo sapiens, UniProt P17706).
T2 sequence (P17706 whole entry): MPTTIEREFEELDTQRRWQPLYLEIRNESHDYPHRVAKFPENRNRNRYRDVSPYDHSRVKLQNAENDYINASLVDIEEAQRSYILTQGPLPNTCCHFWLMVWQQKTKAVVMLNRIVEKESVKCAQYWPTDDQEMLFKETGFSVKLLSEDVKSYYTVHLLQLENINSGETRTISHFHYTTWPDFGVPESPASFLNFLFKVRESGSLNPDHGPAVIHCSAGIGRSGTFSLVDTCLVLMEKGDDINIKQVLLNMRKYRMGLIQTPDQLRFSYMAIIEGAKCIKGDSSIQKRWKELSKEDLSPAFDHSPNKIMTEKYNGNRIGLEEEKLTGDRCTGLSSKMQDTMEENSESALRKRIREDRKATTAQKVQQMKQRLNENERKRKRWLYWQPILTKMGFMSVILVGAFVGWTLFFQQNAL
Briefly: Inhibition of TCPTP.

Data set [4] in a line: Selectivity ratio of IC50 for PTPalpha to IC50 for PTP1B.
Data set [5] can be described thus: Selectivity ratio of IC50 for SHP2 to IC50 for PTP1B.
Data set [6] is described as follows: Selectivity ratio of IC50 for TCPTP to IC50 for PTP1B.
Data set [7] is described as follows: Selectivity ratio of IC50 for SHP1 to IC50 for PTP1B.
Data set [8] in a line: Selectivity ratio of IC50 for LAR to IC50 for PTP1B.
Data set [9] in a line: AUC in fasted C57BL/6J mouse at 20 mg/kg, iv. Also on record: dose 20 mg/kg, route intravenous. In kind it is ADME, organism-based. The conditions noted are these: plasma. Summed up: (§1)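 Male C57BL/6J mice (n = 6), fasted overnight, single 20 mg/kg dose by body weight, given po or iv. Plasma separated at 4 °C, stored at −70 °C, then quantified by LC–MS/MS. %F taken from po AUC relative to iv AUC. Mean ± SD.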

Data set [10] is described as follows: AUC (0 to infinity) in fasted C57BL/6J mouse at 20 mg/kg, po. In kind it is ADME, organism-based. Also on record: time infinity, dose 20 mg/kg, route oral. The conditions noted are these: plasma. The procedure, abridged: as §1
The nature of data set [11]: Half life in fasted C57BL/6J mouse at 20 mg/kg, po. The conditions noted are these: in vivo. Also on record: dose 20 mg/kg, route oral. It counts as ADME, organism-based. Summed up: as §1
A short description of data set [12]: Tmax in fasted C57BL/6J mouse at 20 mg/kg, po. It counts as ADME, organism-based. Details: dose 20 mg/kg, route oral. The conditions noted are these: in vivo. Summed up:
as §1

The test system of data set [13] is Mus musculus. Briefly: Antidiabetic activity in fasted C57BL/6J mouse assessed as reduction in serum AUC glucose level at 20 mg/kg, po after 240 mins by intraperitoneal glucose tolerance test relative to control. In kind it is functional. The procedure, abridged:
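Overnight-fasted male C57BL/6J mice dosed orally at 20 mg/kg 0.5 h before an intraperitoneal glucose load of 1.5 g/kg. Blood taken at 0, 30, 60, 120 and 240 min, and serum glucose measured promptly by GOD-POD method in duplicate. AUC 0–240 min compared with vehicle control. Two-way ANOVA with Bonferroni post test, mean ± SEM.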

Data set [14] can be described thus: Oral bioavailability in fasted C57BL/6J mouse at 20 mg/kg. In kind it is ADME, organism-based. The conditions noted are these: in vivo. Summed up:
as §1

A short description of data set [15]: Cmax in fasted C57BL/6J mouse at 20 mg/kg, po. In kind it is ADME, organism-based. Details: dose 20 mg/kg, route oral. The conditions noted are these: in vivo. The procedure, abridged:
as §1

Active and inactive are the calls of the source. The calls are words filed in the database; no cut-off is given here.

As usually defined, the IC50 is the concentration at which inhibition is half-maximal. On to `O=C(O)COc1ccc(S(=O)(=O)N(Cc2ccc(-c3csnn3)cc2)Cc2ccc(Br)c(C(F)(F)P(=O)(O)O)c2)cc1`, for which, in data set [1], the IC50 came out at 288 nM.

Regarding `O=C(O)COc1ccc(S(=O)(=O)N(Cc2ccc(-c3csnn3)cc2)Cc2ccc(C3CC(=O)NS3(=O)=O)c(F)c2)cc1` (stereo not given), in data set [1], the IC50 worked out at 460 nM.

Take `NS(=O)(=O)C(F)(F)c1ccc(CN(Cc2ccc(-c3csnn3)cc2)S(=O)(=O)c2ccc(OCC(=O)O)cc2)cc1F`: the Ratio IC50 is over 5000 in data set [2]; over 5000 in [4]; over 5000 in data set [5]; 20 in data set [6]; over 5000 in [7]; over 5000 in data set [8]. The IC50 in [3] stood at 620 nM; in [1], 31 nM.

Consider `NS(=O)(=O)C(F)(F)c1cc2nc(CN(Cc3ccc(-c4csnn4)cc3)S(=O)(=O)c3ccc(OCC(=O)O)cc3)ccc2cc1Br`, for which the IC50 in data set [1] is 41 nM.

As a reminder, the AUC is the area under the concentration-time curve, a measure of exposure. The low end stands for less exposure, the high end for more exposure. As usually defined, the AUC(0-inf) is the area under the concentration-time curve extrapolated to infinity. In general, half-life refers to the time in which the quantity being followed falls by half. A lower half-life goes with rapid decline. What is called Tmax is the time from dosing to the highest level. A word on the bioavailability: it is the share of a dose that reaches the circulation, judged against a reference dose that is usually intravenous. Read a low bioavailability as poor availability. For orientation: Cmax means the maximum level reached in the sampled fluid or tissue. In the case of `O=C(O)COc1ccc(S(=O)(=O)N(Cc2ccc(-c3csnn3)cc2)Cc2ccc3cc(F)c(C(F)(F)P(=O)(O)O)cc3n2)cc1`, the Ratio IC50 in [2] is over 5000; in data set [4] it was over 5000; in data set [5] it was over 5000; in [6] it was 90; in [7], over 5000; in [8], over 5000. The compound also came in with an AUC in [9] of 147 µg·h/mL. This compound returned an AUC(0-inf) in data set [10] of 1320 ng·h/mL. In data set [11], this compound showed a half-life of 59.4 min. In addition, in data set [12], the Tmax came to 41.4 min. Besides, the IC50 in [3] is 990 nM; in data set [1], 11 nM. Moreover, in data set [13], the Activity was 19.18 mg/dL. For the same compound, the bioavailability in data set [14] was 0.9%. This compound also displayed a Cmax in data set [15] of 960 ng/mL.

`NS(=O)(=O)C(F)(F)c1cc2cc(CN(Cc3ccc(-c4csnn4)cc3)S(=O)(=O)c3ccc(OCC(=O)O)cc3)ccc2cc1F`: the IC50 in data set [1] amounted to 35 nM.

As for `O=C(c1ccccc1)C(Cc1ccc2cc(Br)c(C(F)(F)P(=O)(O)O)cc2c1)(Cc1ccc2cc(Br)c(C(F)(F)P(=O)(O)O)cc2c1)n1nnc2ccccc21`, the Ratio IC50 in [6] is 116.

`O=C(O)COc1ccc(S(=O)(=O)N(Cc2ccc(-c3csnn3)cc2)Cc2ccc3cc(Br)c(C(F)(F)P(=O)(O)O)cc3n2)cc1`: the IC50 in data set [1] turned out to be 18 nM.

As for `O=C(O)COc1ccc(S(=O)(=O)N(Cc2ccc(-c3csnn3)cc2)Cc2ccc(C(F)(F)P(=O)(O)O)cc2)cc1`, the result in [13] was inactive. For the same compound, in [6], the Ratio IC50 stood at 7.

With `O=C(O)COc1ccc(S(=O)(=O)N(Cc2ccc(-c3csnn3)cc2)Cc2ccc3cc(F)c(C(F)(F)P(=O)(O)O)cc3c2)cc1`, the Ratio IC50 in data set [2] was over 5000; in [4] it was over 5000; in [5], over 5000; in data set [6], 96; in data set [7], over 5000; in data set [8] it was over 5000. Besides, the AUC in [9] came to 137 µg·h/mL. Also, the AUC(0-inf) in data set [10] stood at 8910 ng·h/mL. In [11], the half-life was 418 min. Besides, the Tmax in [12] came to 18.6 min. Moreover, the concentration for half-maximal inhibition (IC50) in data set [3] was 870 nM; in [1], 9 nM. The Activity in [13] was determined as 52.8 mg/dL. Also, the bioavailability in data set [14] turned out to be 6.51%. The compound also returned a Cmax in data set [15] of 6300 ng/mL.

For the compound `O=C(O)COc1ccc(S(=O)(=O)N(Cc2ccc(-c3csnn3)cc2)Cc2ccc(C(F)(F)P(=O)(O)O)c(Br)c2)cc1`, the Ratio IC50 in data set [2] is over 5000; in [4], over 5000; in data set [5], over 5000; in data set [6], 15; in data set [7], over 5000; in data set [8], over 5000. Besides, the IC50 in data set [3] came to 750 nM; in data set [1], 50 nM.

On to `O=C(O)COc1ccc(S(=O)(=O)N(Cc2ccc(-c3csnn3)cc2)Cc2ccc(C3CC(=O)NS3(=O)=O)cc2)cc1` (stereo not given), for which the IC50 in [1] is 500 nM.

For the compound `O=C(O)COc1ccc(S(=O)(=O)N(Cc2ccc(-c3csnn3)cc2)Cc2ccc(F)c(C(F)(F)P(=O)(O)O)c2)cc1`, the IC50 in data set [1] was determined as 141 nM.

`NS(=O)(=O)C(F)(F)c1cc2cc(CN(Cc3ccc(-c4csnn4)cc3)S(=O)(=O)c3ccc(OCC(=O)O)cc3)ccc2cc1Br`: the IC50 in [1] was determined as 39 nM.

Consider `NS(=O)(=O)C(F)(F)c1ccc(CN(Cc2ccc(-c3csnn3)cc2)S(=O)(=O)c2ccc(OCC(=O)O)cc2)cc1Br`, for which the IC50 in data set [1] came out at 47 nM.

As to `O=C(O)COc1ccc(S(=O)(=O)N(Cc2ccc(-c3csnn3)cc2)Cc2ccc(C(F)(F)P(=O)(O)O)c(F)c2)cc1`, the Ratio IC50 in data set [2] is over 5000; in [4], over 5000; in data set [5], over 5000; in data set [6], 24; in [7] it was over 5000; in [8] it was over 5000. The figures for the IC50 in data set [3] and in data set [1] were 870 nM and 35 nM, respectively.

Take `NS(=O)(=O)C(F)(F)c1cc2nc(CN(Cc3ccc(-c4csnn4)cc3)S(=O)(=O)c3ccc(OCC(=O)O)cc3)ccc2cc1F`: the IC50 in data set [1] was determined as 38 nM.

As for `O=C(O)COc1ccc(S(=O)(=O)N(Cc2ccc(-c3csnn3)cc2)Cc2ccc3cc(Br)c(C(F)(F)P(=O)(O)O)cc3c2)cc1`, the IC50 in [1] is 17 nM.

`Cc1cc(CN(Cc2ccc(-c3csnn3)cc2)S(=O)(=O)c2ccc(OCC(=O)O)cc2)ccc1C1CC(=O)NS1(=O)=O` (stereo not given): the IC50 in data set [1] turned out to be 470 nM.

As for `O=C(O)COc1ccc(S(=O)(=O)N(Cc2ccc(-c3csnn3)cc2)Cc2ccc(C3CC(=O)NS3(=O)=O)c(Br)c2)cc1` (stereo not given), the IC50 in data set [1] worked out at 480 nM.

The values are drawn from ChEMBL document CHEMBL1938308, “Discovery of potent, selective and orally bioavailable triaryl-sulfonamide based PTP1B inhibitors” (Bioorg Med Chem Lett, 2012).
